# Published values of several laboratories.
# Compare with care: the assays were run in different laboratories.
# HTR1E: 5-hydroxytryptamine receptor 1E (HTR1E, Homo sapiens, UniProt P28566)
# BACE1: Beta-secretase 1 (BACE1, Homo sapiens, UniProt P56817)
Compound,target,test,quantity,result
C=CC(=O)N[C@H]1C=C(C)c2c(-c3cnc4ccccc4c3)c3c(N)ncnc3n2C1,"Epidermal growth factor receptor (EGFR, Homo sapiens, UniProt P00533, L858R/T790M)","enzyme activity, inhibitor",IC50,0.0011 µM
CC(N)Cc1c[nH]c2ccc(OCc3cccs3)cc12 (stereo not drawn),HTR1E,"G protein activation, agonist, BRET",EC50,3.99 µM
Cc1c2oc3c(C)ccc(C(=O)N[C@@H]4C(=O)N[C@H](C(C)C)C(=O)N5CCC[C@H]5C(=O)N(C)CC(=O)N(C)[C@@H](C(C)C)C(=O)O[C@@H]4C)c3nc-2c(C(=O)N[C@@H]2C(=O)N[C@H](C(C)C)C(=O)N3CCC[C@H]3C(=O)N(C)CC(=O)N(C)[C@@H](C(C)C)C(=O)O[C@@H]2C)c(N)c1=O,"Palmitoyl-protein thioesterase 1 (Homo sapiens, UniProt P50897)","binding, MST",Kd,0.235 µM
COC(=O)c1cc(N(C)C(=O)c2ccn3ncc(-c4ccc(C(=O)O)cc4)c3c2)ccc1Cl,"Epidermal growth factor receptor (EGFR, Homo sapiens, UniProt P00533)","enzyme activity, inhibitor",IC50,> 30 µM
O=C(O)C(F)(F)C(F)(F)C(F)(F)C(F)(F)C(F)(F)C(F)(F)C(F)(F)F,"Aldo-keto reductase family 1 member C4 (AKR1C4, Homo sapiens, UniProt P17516)","enzyme activity, inhibitor",IC50,≥ 50 µM
Cn1cc(-c2cc(C(=O)NN=Cc3cccc([N+](=O)[O-])c3)no2)c2ccccc21,BACE1,"enzyme activity, inhibitor, FRET",IC50,> 100 µM
CNC(=O)c1ccc(-c2cnn3ccc(C(=O)N(C)c4ccc(Cl)c(C(=O)O)c4)cc23)cc1,"Non-receptor tyrosine-protein kinase TYK2 (TYK2, Homo sapiens, UniProt P29597)","enzyme activity, inhibitor",IC50,> 30 µM
CC[C@H](C)[C@H](NC(=O)[C@H](CO)NC(=O)CNC(=O)[C@@H](NC(=O)[C@@H](NC(=O)[C@@H](NC(=O)CN)[C@@H](C)O)C(C)C)[C@@H](C)O)C(=O)N[C@@H](CC(C)C)C(=O)N[C@H](C(=O)N1CCC[C@H]1C(=O)N[C@H](C(=O)N[C@@H](CC(=O)O)C(=O)N[C@@H](Cc1ccc(O)cc1)C(=O)NCC(=O)N[C@H]1CSSC[C@@H](C(=O)N[C@@H](CO)C(=O)N[C@H](C(=O)N[C@@H](C)C(=O)N[C@@H](CCSC)C(=O)N[C@@H](Cc2ccc(O)cc2)C(=O)NCC(=O)NCC(=O)N[C@H](C(=O)N[C@H](C(=O)N[C@@H](CC(=O)O)C(=O)N2CCC[C@H]2C(=O)N[C@H](C(=O)N[C@@H](CCCNC(=N)N)C(=O)N[C@@H](Cc2ccccc2)C(=O)N2CCC[C@H]2C(=O)N[C@@H](CC(N)=O)C(=O)N[C@@H](C)C(=O)N[C@@H](Cc2c[nH]c3ccccc23)C(=O)N[C@@H](CCCNC(=N)N)C(=O)N[C@@H](CCC(=O)O)C(=O)N[C@@H](CC(C)C)C(=O)O)[C@@H](C)CC)[C@@H](C)CC)C(C)C)C(C)C)NC(=O)[C@H](CC(C)C)NC(=O)[C@H](Cc2ccccc2)NC(=O)[C@@H]2CCCN2C(=O)[C@H](CC(N)=O)NC(=O)[C@H](Cc2ccccc2)NC1=O)[C@@H](C)CC)[C@@H](C)O,"Neutrophil elastase (ELANE, Homo sapiens, UniProt P08246)","enzyme activity, inhibitor",IC50,> 100 µM
COc1cccc(C=NNC(=O)c2cc(-c3cn(C)c4ccccc34)on2)c1OC,BACE1,"enzyme activity, inhibitor, FRET",IC50,8.28 µM
CCN(CC)C(=O)N[C@H]1C[C@@H]2c3cccc4[nH]cc(c34)C[C@H]2N(C)C1,HTR1E,"G protein activation, agonist, BRET",EC50,1.81 µM
c1ccc(-c2nnc(CN3CCN(c4ccccc4)CC3)o2)cc1,BACE1,"enzyme activity, inhibitor, FRET",IC50,4.79 µM
CNC(=O)c1ccc(-c2cnn3ccc(C(=O)N(C)c4ccc(Cl)c(C(=O)OC)c4)cc23)cc1,"Wee1-like protein kinase (WEE1, Homo sapiens, UniProt P30291)","enzyme activity, inhibitor",IC50,> 30 µM
